Broadly, the MIC is the lowest concentration found to suppress growth. High values mean a need for much substance, low ones inhibition by little substance.

In brackets after ≈: the same amount, converted by molar mass.

The source of these data is ChEMBL document CHEMBL5131404, “Lipophilic quinolone derivatives: Synthesis and in vitro antibacterial evaluation” (2022).

What all share (type): functional
For assay [1], the system named is Staphylococcus aureus. Put plainly: Antibacterial activity against Staphylococcus aureus ATCC 29213. The gist of the method: (§1)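 Broth microdilution MIC following CLSI guidelines. Strains were grown on Mueller-Hinton agar beforehand. The MIC is the lowest compound concentration that inhibits bacterial growth, determined at least three times in independent experiments.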

Assay [2] relates to Neisseria gonorrhoeae. Put plainly: Antibacterial activity against Neisseria gonorrhoeae WHO A. The gist of the method: (§2)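 Agar dilution MIC. Strains were cultured on GC agar with 2% v/v Vitox and 1% haemoglobin. Suspensions of 10^5 CFU/mL were spotted in duplicate onto the same supplemented GC agar containing various compound concentrations, then incubated 24-48 h at 37°C in 5% CO2. The MIC is the lowest concentration inhibiting growth, from at least three independent experiments.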

Assay [3] relates to Neisseria gonorrhoeae. Put plainly: Antibacterial activity against Neisseria gonorrhoeae ATCC 19424. The gist of the method: as §2
Assay [4] concerns Acinetobacter baumannii. Put plainly: Antibacterial activity against Acinetobacter baumannii 139. The gist of the method: as §1
Assay [5] concerns Neisseria gonorrhoeae. Put plainly: Antibacterial activity against Neisseria gonorrhoeae WHO O. An outline of the steps:
as §2

Assay [6] relates to Pseudomonas aeruginosa. Put plainly: Antibacterial activity against Pseudomonas aeruginosa 143. The gist of the method:
as §1

Assay [7] has as its system Neisseria gonorrhoeae. Put plainly: Antibacterial activity against Neisseria gonorrhoeae WHO Q. An outline of the steps: as §2
Assay [8] concerns Staphylococcus aureus. Put plainly: Antibacterial activity against methicillin-resistant Staphylococcus aureus 196. An outline of the steps: (§3)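 Strains grown on Mueller-Hinton agar. MIC by broth microdilution following CLSI guidelines, taken as the lowest concentration inhibiting bacterial growth. Determined at least three times in independent experiments.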
The subject of assay [9] is Neisseria gonorrhoeae. Put plainly: Antibacterial activity against Neisseria gonorrhoeae WHO M. The gist of the method:
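Agar dilution on GC agar base with 2% v/v Vitox and 1% haemoglobin containing graded compound concentrations. Suspensions at 10^5 CFU/mL spotted in duplicate. Incubation 24-48h, 37°C, 5% CO2. MIC taken as the lowest concentration inhibiting growth, determined at least three times in independent experiments.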

Assay [10] deals with Neisseria gonorrhoeae. Put plainly: Antibacterial activity against Neisseria gonorrhoeae WHO E. The gist of the method: as §2
For assay [11], the system named is Pseudomonas aeruginosa. Put plainly: Antibacterial activity against Pseudomonas aeruginosa 142. An outline of the steps:
as §1

For assay [12], the system named is Neisseria gonorrhoeae. Put plainly: Antibacterial activity against Neisseria gonorrhoeae WHO C. The gist of the method:
as §2

The test system of assay [13] is Neisseria gonorrhoeae. Put plainly: Antibacterial activity against Neisseria gonorrhoeae Barla194. An outline of the steps:
as §2

In assay [14] the test system is Neisseria gonorrhoeae. Put plainly: Antibacterial activity against Neisseria gonorrhoeae WHO Z. An outline of the steps:
as §2

Assay [15] relates to Neisseria gonorrhoeae. Put plainly: Antibacterial activity against Neisseria gonorrhoeae WHO K. An outline of the steps:
as §2

Assay [16] deals with Streptococcus pneumoniae. Put plainly: Antibacterial activity against Streptococcus pneumoniae ATCC 49169. An outline of the steps: as §1
Assay [17] has as its system Escherichia coli. Put plainly: Antibacterial activity against Escherichia coli ATCC 35218. An outline of the steps:
as §1

Assay [18] relates to Escherichia coli. Put plainly: Antibacterial activity against Escherichia coli 202. The gist of the method: as §1
Assay [19] concerns Acinetobacter baumannii. Put plainly: Antibacterial activity against Acinetobacter baumannii ATCC 19606. An outline of the steps:
as §1

The subject of assay [20] is Pseudomonas aeruginosa. Put plainly: Antibacterial activity against Pseudomonas aeruginosa ATCC 27853. An outline of the steps: as §1
Assay [21] relates to Escherichia coli. Put plainly: Antibacterial activity against Escherichia coli 203. The gist of the method:
as §1

In assay [22] the test system is Neisseria gonorrhoeae. Put plainly: Antibacterial activity against Neisseria gonorrhoeae WHO B. The gist of the method: as §2
The subject of assay [23] is Acinetobacter baumannii. Put plainly: Antibacterial activity against Acinetobacter baumannii 140. The gist of the method: as §1
In assay [24] the test system is Staphylococcus aureus. Put plainly: Antibacterial activity against methicillin-resistant Staphylococcus aureus 197. An outline of the steps:
as §3

Assay [25] relates to Neisseria gonorrhoeae. Put plainly: Antibacterial activity against Neisseria gonorrhoeae WHO G. An outline of the steps:
as §2

`CCCCCCCCCCN1CCN(c2c(F)cc3c(=O)c(C(=O)O)cn(C4CC4)c3c2OC)CC1`: the MIC in [1] was 32 µg/mL (≈ 63.8 µM); in [2], 0.5 µg/mL (≈ 0.997 µM); in assay [3], 0.12 µg/mL (≈ 0.239 µM); in assay [4], ≥ 64 µg/mL; in [5], 1 µg/mL (≈ 1.99 µM); in assay [6], > 64 µg/mL. Also, the MIC in assay [7] is 2 µg/mL (≈ 3.99 µM); in assay [8] it was ≥ 64 µg/mL; in assay [9] it was ≥ 64 µg/mL; in [10], 0.25 µg/mL (≈ 0.498 µM); in assay [11], > 64 µg/mL; in [12], 1 µg/mL (≈ 1.99 µM). In addition, the MIC is 256 µg/mL (≈ 510 µM) in [13]; ≥ 64 µg/mL in [14]; 256 µg/mL (≈ 510 µM) in assay [15]; > 64 µg/mL in assay [16]; ≥ 32 µg/mL in assay [17]; ≥ 64 µg/mL in assay [18]. Also, the MIC in [19] is 64 µg/mL (≈ 128 µM); in [20], > 64 µg/mL; in assay [21], > 64 µg/mL; in [22] it was 1 µg/mL (≈ 1.99 µM); in [23] it was 64 µg/mL (≈ 128 µM); in assay [24], > 64 µg/mL. Also, the minimum inhibitory concentration (MIC) in [25] was 8 µg/mL (≈ 15.9 µM).
For the molecule `O=C(O)c1cn(C2CC2)c2cc(N3CCNCC3)c(F)cc2c1=O` [CIPROFLOXACIN], the MIC is 0.25 µg/mL (≈ 0.754 µM) in assay [1]; 0.002 µg/mL (≈ 0.00604 µM) in assay [2]; 0.004 µg/mL (≈ 0.0121 µM) in [3]; > 32 µg/mL in assay [4]; 0.004 µg/mL (≈ 0.0121 µM) in assay [5]; > 32 µg/mL in assay [6]. Moreover, the MIC in [7] was 0.008 µg/mL (≈ 0.0241 µM); in assay [8], > 32 µg/mL; in assay [9] it was 2 µg/mL (≈ 6.04 µM); in assay [10], 0.002 µg/mL (≈ 0.00604 µM); in assay [11], > 32 µg/mL; in assay [12] it was 0.004 µg/mL (≈ 0.0121 µM). Further, the MIC in assay [13] was 32 µg/mL (≈ 96.6 µM); in assay [14] it was > 32 µg/mL; in [15], ≥ 32 µg/mL; in assay [19], 0.5 µg/mL (≈ 1.51 µM); in [21] it was > 32 µg/mL; in [22] it was 0.008 µg/mL (≈ 0.0241 µM). Besides, the MIC in assay [23] is > 32 µg/mL; in assay [24], > 32 µg/mL; in assay [25] it was 0.125 µg/mL (≈ 0.377 µM).
As for `CCCCCCCCN1CCN(c2c(F)cc3c(=O)c(C(=O)O)cn(C4CC4)c3c2OC)CC1`, the MIC in [1] was 4 µg/mL (≈ 8.45 µM); in assay [2], 0.03 µg/mL (≈ 0.0633 µM); in [3], 0.25 µg/mL (≈ 0.528 µM); in assay [4] it was 16 µg/mL (≈ 33.8 µM); in [5], 0.03 µg/mL (≈ 0.0633 µM); in assay [6] it was > 64 µg/mL. Also, the MIC in assay [7] was 0.5 µg/mL (≈ 1.06 µM); in assay [8], 4 µg/mL (≈ 8.45 µM); in assay [9], 16 µg/mL (≈ 33.8 µM); in assay [10], 0.03 µg/mL (≈ 0.0633 µM); in [11] it was > 64 µg/mL; in [12] it was 0.5 µg/mL (≈ 1.06 µM). Besides, the MIC in [13] is 128 µg/mL (≈ 270 µM); in assay [14], > 32 µg/mL; in assay [15], 256 µg/mL (≈ 541 µM); in assay [16], 32 µg/mL (≈ 67.6 µM); in [17], ≥ 64 µg/mL; in assay [18], 2 µg/mL (≈ 4.22 µM). Besides, the MIC in [19] is 16 µg/mL (≈ 33.8 µM); in assay [20] it was > 64 µg/mL; in assay [21], > 64 µg/mL; in assay [22], 0.12 µg/mL (≈ 0.253 µM); in assay [23], 64 µg/mL (≈ 135 µM); in assay [24], 8 µg/mL (≈ 16.9 µM). The MIC in assay [25] is 0.25 µg/mL (≈ 0.528 µM).
Turning to `CCCCCCCCCCCN1CCN(c2c(F)cc3c(=O)c(C(=O)O)cn(C4CC4)c3c2OC)CC1`, the MIC in assay [1] was 32 µg/mL (≈ 62.1 µM); in [3] it was 0.5 µg/mL (≈ 0.97 µM); in [4] it was ≥ 64 µg/mL; in assay [6], > 64 µg/mL; in assay [8], 64 µg/mL (≈ 124 µM); in assay [11] it was > 64 µg/mL. For the same molecule, the MIC in assay [16] is 8 µg/mL (≈ 15.5 µM); in assay [17], 16 µg/mL (≈ 31 µM); in [18] it was ≥ 64 µg/mL; in [19] it was 64 µg/mL (≈ 124 µM); in [20], > 64 µg/mL; in assay [21], > 64 µg/mL. Also, the figures for the MIC in assay [23] and in [24] were 64 µg/mL (≈ 124 µM) and ≥ 64 µg/mL, respectively.
In the case of `CCOCCOCCN1CCN(c2c(F)cc3c(=O)c(C(=O)O)cn(C4CC4)c3c2OC)CC1`, the MIC in assay [1] is 0.5 µg/mL (≈ 1.05 µM); in assay [3], 2 µg/mL (≈ 4.19 µM); in assay [16], 1 µg/mL (≈ 2.09 µM); in assay [17] it was 0.5 µg/mL (≈ 1.05 µM).
With `CCCCC(CC)CN1CCN(c2c(F)cc3c(=O)c(C(=O)O)cn(C4CC4)c3c2OC)CC1` (stereo not drawn), the minimum inhibitory concentration (MIC) in [1] is 32 µg/mL (≈ 67.6 µM); in assay [3], > 32 µg/mL; in assay [16], 2 µg/mL (≈ 4.22 µM); in [17], ≥ 64 µg/mL.
